Experimental data: ChEMBL document CHEMBL1148398, “Design, synthesis, and biological evaluation of thio-containing compounds with serum HDL-cholesterol-elevating properties” (2004)

What was measured:
[1] = system: Rattus norvegicus; experiment: Effect of compound on serum high-density lipoprotein cholesterol concentration in chow-fed male rats at a dose of 0 mg/kg/day; type: functional, organism-based
In short: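 Separate dose-response study in male Sprague–Dawley CD rats, 60–80 g, on chow. Oral gavage once daily for 4 days in 1.3% Tween 80 / 0.25% CMC; fasted overnight, bled 24 h after last dose. Apo-A1 by ELISA with rabbit anti-rat primary, alkaline phosphatase-conjugated anti-rabbit IgG and p-nitrophenyl phosphate substrate. HDL-C by FPLC fractionation. Mean ± SEM, six per group.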

[2] = system: Cricetinae gen. sp.; experiment: Effect of compound on triglycerides level in 4th group of cholesterol-fed male hamsters at 100 mg/kg/day after 14 days of treatment; settings: Mesocricetus auratus
[3] = system: Rattus norvegicus; experiment: Effect of compound on alanine aminotransferase (ALT) levels in 6th group of normal chow-fed male rats after a dose of 50 mg/kg/day; type: functional, organism-based
In short: (§1)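 Male Sprague–Dawley CD rats (60–80 g) on standard chow under a reversed 12 h light/dark cycle. Compound was suspended in 1.3% Tween 80/0.25% CMC and given as a single daily oral gavage dose for 4 days. Rats were fasted overnight and killed 24 h after the last dose. Serum ALT, AST, ALKP and LDH were read on a clinical analyzer. Weight gain was start versus end weight. Mean ± SEM, n = 6.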

[4] = system: Rattus norvegicus; experiment: Effect of compound on alkaline phosphatase (ALKP) levels in 7th group of normal chow-fed male rats after a dose of 100 mg/kg/day; type: functional, organism-based; in short: as §1
[5] = Effect on serum lipids in 2nd group of cholesterol-fed male hamsters at 10 mg/kg/day after 14 days of treatment was evaluated as ratio of total cholesterol levels to high-density lipoprotein cholesterol levels; type: functional
In short: (§2)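 Male Syrian Golden hamsters on chow plus 0.25% cholesterol, 2 weeks before and during dosing. Oral gavage for 14 days in 2% Tween 80/saline. Fasted 4 h before sacrifice. Serum total cholesterol measured enzymatically; HDL-C from cholesterol in FPLC lipoprotein fractions; TC/HDL-C ratio calculated. Six per group, mean ± SEM.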

[6] = system: Cricetinae gen. sp.; experiment: Effect of compound on thyroxine levels in 1st group of cholesterol-fed male hamsters at 3 mg/kg/day after 14 days of treatment; settings: Mesocricetus auratus
[7] = system: Rattus norvegicus; experiment: Effect of compound on total plasma cholesterol levels in 1st group of normal chow-fed male rats after a dose of 1 mg/kg/day; type: functional, organism-based
In short: (§3)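 Male Sprague–Dawley CD rats, 60–80 g, on standard chow with reverse 12 h light/dark cycle. One oral gavage dose daily for 4 days, suspended in 1.3% Tween 80 and 0.25% CMC. Fasted overnight; sacrificed 24 h after the last dose. Serum TC on clinical analyzer, lipoproteins by FPLC with cholesterol per fraction, T4 on analyzer. Mean ± SEM, six rats per group.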

[8] = system: Cricetinae gen. sp.; experiment: Effect of compound on very low-density lipoprotein cholesterol levels in 2nd group of cholesterol-fed male hamsters at 10 mg/kg/day after 14 days of treatment; settings: Mesocricetus auratus
[9] = system: Cricetinae gen. sp.; experiment: Effect of compound on alanine aminotransferase (ALT) levels in 4th group of cholesterol-fed male hamsters at 100 mg/kg/day after 14 days of treatment; settings: Mesocricetus auratus
[10] = Effect on serum lipids in 3rd group of normal chow-fed male rats after a dose of 5 mg/kg/day was evaluated as ratio of total plasma cholesterol levels to high-density lipoprotein cholesterol levels; type: functional
In short: (§4)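 Male Sprague–Dawley CD rats, 60–80 g, chow-fed, dosed by oral gavage daily for 4 days in 1.3% Tween 80/0.25% CMC. Fasted overnight, bled 24 h after the last dose. Serum total cholesterol by enzymatic reagent; HDL-C from cholesterol in FPLC fractions; TPC/HDL-C ratio calculated. Six per group, mean ± SEM.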

[11] = system: Rattus norvegicus; experiment: Effect of compound on relative liver weight in 3rd group of normal chow-fed male rats after a dose of 5 mg/kg/day; type: functional
In short: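 Chow-fed male Sprague–Dawley CD rats, 60–80 g, dosed by oral gavage once daily for 4 days in 1.3% Tween 80/0.25% CMC. Fasted overnight and sacrificed 24 h after the last dose. Liver weight expressed as % of body weight at termination. Six per group, mean ± SEM.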

[12] = system: Rattus norvegicus; experiment: Percent change in high-density lipoprotein cholesterol in hypercholesterolemic rats dosed at 100 mg/kg/day for 8 days; type: functional
[13] = system: Rattus norvegicus; experiment: Effect of compound on aspartate aminotransferase (AST) levels in 6th group of normal chow-fed male rats after a dose of 50 mg/kg/day; type: functional, organism-based; in short: as §1
[14] = system: Rattus norvegicus; experiment: Effect of compound on alkaline phosphatase (ALKP) levels in 3rd group of normal chow-fed male rats after a dose of 5 mg/kg/day; type: functional, organism-based; in short: as §1
[15] = Effect on serum lipids in 5th group of normal chow-fed male rats after a dose of 20 mg/kg/day was evaluated as ratio of total plasma cholesterol levels to high-density lipoprotein cholesterol levels; type: functional; in short: as §4
[16] = system: Rattus norvegicus; experiment: Effect of compound on very low-density lipoprotein cholesterol levels in 2nd group of normal chow-fed male rats after a dose of 2 mg/kg/day; type: functional, organism-based
In short: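 Male Sprague–Dawley CD rats (60–80 g) on Purina 5001 chow with a reverse 12 h light/dark cycle. Dosed once daily by oral gavage for 4 days, suspended in 1.3% Tween 80 / 0.25% CMC. Fasted overnight and bled 24 h after the last dose. Serum TC and glycerol-blanked TG measured enzymatically; VLDL-C by FPLC fractionation with cholesterol assay. n=6, mean ± SEM.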

[17] = system: Mesocricetus auratus; experiment: Effect of compound on liver weight in 3rd group of cholesterol-fed male hamsters at 30 mg/kg/day after 14 days of treatment
[18] = system: Rattus norvegicus; experiment: Effect of compound on lactic dehydrogenase (LDH) levels in 4th group of normal chow-fed male rats after a dose of 10 mg/kg/day; type: functional, organism-based
In short: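 Male Sprague–Dawley CD rats, 60–80 g, on chow with a reverse 12 h light/dark cycle. Given one oral gavage dose daily for 4 days, suspended in 1.3% Tween 80/0.25% CMC. Fasted overnight and sacrificed 24 h after the last dose for blood and liver. Serum liver enzymes read on a clinical analyzer. Six per group, mean ± SEM.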

[19] = system: Cricetinae gen. sp.; experiment: Effect of compound on lactic dehydrogenase (LDH) levels in 1st group of cholesterol-fed male hamsters at 3 mg/kg/day after 14 days of treatment; settings: Mesocricetus auratus
[20] = Effect on serum lipids in 1st group of cholesterol-fed male hamsters at 3 mg/kg/day after 14 days of treatment was evaluated as ratio of total cholesterol levels to high-density lipoprotein cholesterol levels; type: functional; in short: as §2
[21] = system: Mesocricetus auratus; experiment: Effect of compound on gain in body weight in 2nd group of cholesterol-fed male hamsters at 10 mg/kg/day after 14 days of treatment
[22] = system: Rattus norvegicus; experiment: Effect of compound on low-density lipoprotein cholesterol levels in 3rd group of normal chow-fed male rats after a dose of 5 mg/kg/day; type: functional, organism-based; in short: as §3
[23] = system: Rattus norvegicus; experiment: Effect of compound on low-density lipoprotein cholesterol levels in 7th group of normal chow-fed male rats after a dose of 100 mg/kg/day; type: functional, organism-based; in short: as §3
[24] = system: Rattus norvegicus; experiment: Effect of compound on low-density lipoprotein cholesterol levels in 1st group of normal chow-fed male rats after a dose of 1 mg/kg/day; type: functional, organism-based; in short: as §3

In the case of `CCN1CC(=O)N(c2cc(Cl)ccc2C)C1=S`, the Serum level [1] is reported as 51.9 mg/dL, the Serum level [2] is reported as 342 mg/dL and the Level [3] is reported as 62 U l-1. For the same compound, the Level [4] was 382 U l-1, the Ratio [5] was 2.85 and the Serum level [6] was 5.8 µg/dL. The Serum level [7] was 55 mg/dL, the Serum level [8] was 102 mg/dL and the Level [9] was 639 U l-1. The Ratio [10] was 1.39, the Relative liver weight [11] was 3.8% and the Change [12] was 132%. For the same compound, the Level [13] was 232 U l-1, the Level [14] was 344 U l-1 and the Ratio [15] was 1.44. It also gave a Serum level [16] of 2.8 mg/dL, a Liver weight [17] of 8.5 g and a Level [18] of 553 U l-1. The Level [19] was 1230 U l-1, the Ratio [20] was 3.14 and the Body weight [21] was 9.5 g. The Serum level [22] was 6 mg/dL, the Serum level [23] was 8.7 mg/dL and the Serum level [24] was 5.7 mg/dL.
